# Screening results: PubChem BioAssay, Sanford-Burnham Center for Chemical Genomics
# Sampled rows, rich in hits. Any-hit rate of the full collection: about 1.7%.
# SUMO1 PPI mod = alters human SUMO1 binding to SIM partners; inhibition, % at 20 µM; P63165; SUMO1 binding to a labelled peptide, TR-FRET, 1 h; AID 602429; 360,000 compounds, 0.33% hits; in the data active means inhibition above about 37%
# Target sequence (P63165 whole entry, looked up): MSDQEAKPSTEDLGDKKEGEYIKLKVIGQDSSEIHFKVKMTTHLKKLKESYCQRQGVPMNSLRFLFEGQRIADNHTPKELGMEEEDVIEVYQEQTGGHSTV
# STEP block = STEP (human) phosphatase inhibition. P54829. recombinant STEP, OMFP fluorogenic substrate, fluorescence. inhibition, % at 20 µM. 360,000 compounds, 0.25% hits. AID 588621;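 active means inhibition at 20 µM, scaled per plate between control wells, above about 37%, limit read from the data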;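 further: 0% = DMSO with enzyme and substrate and 100% = substrate only without enzyme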
#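 Assay system: isolated STEP enzyme / Timing: 20 min at room temperature, dark / Doses: 20 µM, 1% DMSO / Technique: fluorescence intensity, excitation 480 nm, emission 540 nm / Reagent: fluorogenic phosphatase substrate OMFP at 25 µM final / Measure: percent inhibition scaled to no-enzyme and uninhibited-enzyme controls, plate-pattern corrected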
# LMPTP block = blocks human LMPTP phosphatase. P24666. recombinant LMPTP-A, OMFP fluorogenic substrate, fluorescence intensity. inhibition, % at 20 µM. 360,000 compounds, 0.22% hits;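 active means compounds that cut the enzyme signal by at least half of the control window in the single-dose screen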;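 further: plate controls were DMSO wells with enzyme plus substrate for no effect and substrate without enzyme for full effect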
# Target sequence (P24666 whole entry, looked up): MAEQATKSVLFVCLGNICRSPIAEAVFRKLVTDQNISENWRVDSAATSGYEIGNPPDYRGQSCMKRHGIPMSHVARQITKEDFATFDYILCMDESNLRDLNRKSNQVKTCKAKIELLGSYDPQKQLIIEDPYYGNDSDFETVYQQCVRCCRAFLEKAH
#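 Test system – LMPTP-A phosphatase enzyme · Quantity – 0.625 nM LMPTP-A final · Reagent – OMFP substrate, 400 µM final · Dosing – one test concentration per compound, 20 µM, with 3% DMSO overall · Timing – 50 min enzyme reaction at room temperature, protected from light · Detection – fluorescence intensity · Controls – substrate-only low control, DMSO enzyme-plus-substrate high control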
# DNMT1 inh = blocks human DNA methyltransferase DNMT1. P26358. DNMT1 molecular beacon, Hinp1I cleavage, fluorescence. inhibition (reported as % activation of signal), % at 10 µM. 360,000 compounds, 0.83% hits. AID 588458; in the data active means inhibition above about 50%
# Scp1 inh = blocks human Scp-1 phosphatase activity. Q9GZU7. Recombinant Scp1, phosphopeptide, malachite green phosphate absorbance. inhibition, % at 20 µM. 340,000 compounds, 0.88% hits;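 active means inhibition above about 50% at 20 µM, limit read from the data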;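 further: plate controls were DMSO wells with enzyme for no effect and wells lacking enzyme for full effect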
# Target sequence (Q9GZU7 76-261 limits assumed): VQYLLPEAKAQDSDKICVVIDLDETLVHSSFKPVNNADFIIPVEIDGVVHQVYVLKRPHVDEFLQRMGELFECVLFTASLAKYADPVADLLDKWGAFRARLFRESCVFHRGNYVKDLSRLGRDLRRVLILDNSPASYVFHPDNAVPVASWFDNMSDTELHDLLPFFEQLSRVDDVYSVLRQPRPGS
#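 Test system: SCP-1 catalytic domain; Buffer or medium: Acidic Tris acetate buffer with magnesium and detergent; Also added: Phosphorylated 17-residue peptide substrate; Compound: single 20 µM dose, 1% DMSO; Schedule: enzyme reaction 45 min at room temperature, colour 5 min, stabilisation 30 min; Signal: Phosphate-binding colour reagent, absorbance read at 630 nm.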
# Active calls of the source: *; nt = not tested or not shown.
SMILES,SUMO1 PPI mod,STEP block,LMPTP block,DNMT1 inh,Scp1 inh
COc1cc([N+](=O)[O-])cc(/C=C2/SC(=S)N(Cc3ccccc3)C2=O)c1O,64.5*,8.4,5.0,-14.0,3.6
C=CCOc1ccccc1CN(C(=O)CCl)c1ccc2c(c1)OCO2,-1.9,-1.3,-0.3,78.7*,-9.8
O=C(CN1C(=O)C(=O)N(C2CCCC2)C1=O)Nc1cc(Cl)ccc1[N+](=O)[O-],-31.1,1.5,-1.0,1.8,-2.7
CCOC(=O)Nc1sc(C)nc1-c1ccccc1,-2.3,3.0,-1.6,2.0,0.2
Cc1cc(=O)oc2cc(OCc3ccc(C(=O)OCC(=O)NC4CCS(=O)(=O)C4)cc3)ccc12 (centres undefined),56.9*,5.6,13.2,19.6,49.8
CCN1C(=O)/C(=C\c2cn(-c3ccccc3)nc2-c2cccnc2)SC1=S,8.0,-0.6,0.1,53.3*,6.1
CCOC(=O)c1ccccc1NC(=O)C=C(C)C,-2.8,3.8,0.6,6.0,-1.2
Cc1c(-c2ccc(Cl)cc2)oc(=O)c2c(N)n(-c3ccccc3)nc12,-2.0,0.3,2.3,54.1*,-21.4
O=C1C=C(c2cccc3c2sc2ccccc23)C[C@@H](c2ccc(F)cc2)C1,-5.0,1.5,2.3,1.0,-8.2
Cc1cc(C)c2c(N)c(C(=O)Nc3ccc([N+](=O)[O-])cc3)sc2n1,43.9*,18.6,28.1,-9.6,39.3
O=C(CNC(=O)c1ccco1)OCc1ccccc1F,-1.1,0.4,0.7,8.7,-1.0
Nc1cccc2c(O)cc(S(=O)(=O)O)cc12,75.8*,92.4*,77.7*,114.3*,92.9*
O=C(O)c1cccc(N2C(=O)c3ccc4c5c(ccc(c35)C2=O)C(=O)N(c2cccc(C(=O)O)c2)C4=O)c1,-7.1,-1.2,0.3,10.8,2.5
O=C(O)c1cc2c(s1)-c1ccccc1CC2,-8.3,-4.9,-1.1,0.9,-7.4
COc1ccc(-n2cccc2/C=C2/NC(=O)N(c3cccc(Cl)c3)C2=O)cc1,0.7,1.8,-0.8,11.2,6.8
O=C(CN(Cc1ccccc1Cl)C(=O)c1csnn1)NC1CCCC1,-1.1,1.6,-1.5,0.4,0.1
CCCCNC(=O)C[C@@H]1C[C@@]2(C(=O)OCC)CCCC=C2N(Cc2ccco2)C1=O,2.0,nt,-1.5,nt,nt
Cn1c(N)c(C(=O)COC(=O)COc2ccc(Br)cc2)c(=O)n(C)c1=O,40.3*,-2.2,-0.9,1.4,-12.6
COc1ccc(-n2nc(C(=O)NCC(=O)N3CCC(C)CC3)c3ccccc3c2=O)c(OC)c1,-12.0,-0.3,1.1,-1.4,-9.8
COC(=O)c1ccc(C(=O)Nc2ccc3nc(-c4ccncc4)[nH]c3c2)cc1,50.5*,1.4,-0.1,-2.1,-10.0
CN1Cc2sc(NC(=S)NC(=O)c3ccccc3)c(C#N)c2CC1(C)C,nt,nt,nt,nt,2.7
O=C1c2cccnc2-c2ncccc21,-32.9,4.2,-0.8,0.5,7.1
COC(=O)c1nnn(-c2nonc2N)c1CSc1nnc(N)s1,-6.8,1.6,-3.2,-0.7,-1.8
CC(=Cc1ccccc1)C=C1SC(=S)N(CCCC(=O)Nc2ccc(C(=O)O)c(O)c2)C1=O,-0.6,6.5,45.0,70.5*,nt
Cc1ccccc1-c1cc(C(=O)NCc2cccc(Br)c2)n(CC2CC(c3cccnc3)=NO2)n1 (centres undefined),-2.6,0.2,3.1,-5.9,0.6
SMILES,SUMO1 PPI mod,STEP block,LMPTP block,DNMT1 inh,Scp1 inh
COc1cccc(N=C2NC(=O)/C(=C/c3cc([N+](=O)[O-])ccc3O)S2)c1,-5.0,50.3*,88.2*,2.7,44.0
COc1cccc(CNC(=O)C2CCN(S(=O)(=O)c3ccc4c(c3)C(C)(C)C(=O)N4C)CC2)c1,1.6,-0.3,-0.4,2.2,nt
CC(=O)N1CCN(c2ccc(NC(=O)C(c3ccccc3)c3ccccc3)cc2)CC1,3.3,0.1,-0.3,0.9,-2.0
O=C(CCCn1c(SCc2cc(=O)n3cc(Cl)ccc3n2)nc2ccccc2c1=O)NCC1CCCO1 (centres undefined),-32.5,0.6,-1.5,1.4,-1.7
CC[C@]1(C(=O)OC)[C@H]2C(=O)N(C)C(=O)[C@H]2[C@H]2CN=C(SCc3ccc(C(=O)OC)cc3)N21,6.0,3.2,-0.8,6.7,-4.0
Cc1cccc(N2CCN(C(=O)CN3C(=O)NC(C)(C4CC4)C3=O)CC2)c1C (centres undefined),44.7*,0.9,0.6,46.5,-0.1
CN1C(=O)/C(=C/c2ccccc2OCc2ccc(C(=O)O)cc2)NC1=S,-7.8,2.1,0.9,-1.6,-2.5
Brc1cccc(-c2nc(-c3ccncc3)no2)c1,2.4,2.6,-0.3,-1.3,-13.9
C/C(NCCc1ccc(O)cc1)=C1/CCOC1=O,12.5,4.3,-0.2,2.5,nt
O=C(N/N=C/c1cc(Cl)cc([N+](=O)[O-])c1O)c1ccc2c(c1)OCO2,-21.1,99.4*,60.1*,3.2,99.2*
CCn1cc(C(=O)O)c(=O)c2cc(F)c(N3CCN(C(=S)NC(=O)c4ccccc4C)CC3)cc21,10.8,3.5,64.2*,0.1,-15.5
N=C1S/C(=C\c2ccc(-c3ccccc3C(=O)O)o2)C(=O)N1c1ccc2c(c1)OCO2,24.6,0.9,10.6,44.2,52.9*
CC(=O)C1=CCC(c2ccccc2)N(S(=O)(=O)c2cccc(C)c2)C1 (centres undefined),4.4,-2.1,-0.6,-7.2,nt
O=C1C(=O)c2ccc(-c3ccccc3)cc2-c2ccccc21,41.3*,34.3,13.8,106.1*,-4.3
CC(=O)OCC1=C(C(=O)O)N2C(=O)[C@@H](NC(=O)Cc3ccccc3)[C@H]2SC1,3.1,-0.5,-0.4,-2.1,32.7
CC1=NN(c2ccccc2)C(=O)C1C(=S)SC1CC(=O)NC1=O (centres undefined),-15.6,6.3,-0.4,-0.5,nt
C/C(=N\NC(=O)c1cc2ccccc2cc1O)c1cc2ccccc2o1,2.2,11.3,9.1,-15.3,90.2*
O=C1/C(=C\c2cc(Br)cc(Br)c2O)SC(=S)N1Cc1ccccc1,18.1,10.1,10.4,64.5*,7.4
CC1(C)CC[C@]2(C(=O)n3ccnc3)CC[C@]3(C)[C@H](C(=O)C=C4[C@@]5(C)C=C(C#N)C(=O)C(C)(C)[C@@H]5CC[C@]43C)[C@@H]2C1,43.7*,1.9,-2.0,60.2*,14.6
O=C(O)c1cc(O)c2c(c1)[C@H]([C@H]1c3cc(C(=O)O)cc(O)c3C(=O)c3c(O[C@@H]4O[C@H](CO)[C@@H](O)[C@H](O)[C@H]4O)cccc31)c1cccc(OC3O[C@H](CO)[C@@H](O)[C@H](O)[C@H]3O)c1C2=O (some centres undefined),116.2*,98.5*,94.1*,97.1*,92.4*
CC(=O)Nc1ccc(Cl)cc1-c1ccccc1,-0.9,-1.9,0.1,-0.5,2.6
Cc1cc(N2CCN(C(c3ccnc4ccccc34)c3nnnn3-c3c(C)cccc3C)CC2)c2ccccc2n1 (centres undefined),3.5,nt,88.7*,nt,nt
